Source: ChEMBL document CHEMBL1145022, “Hydantoin-substituted 4,6-dichloroindole-2-carboxylic acids as ligands with high affinity for the glycine binding site of the NMDA receptor” (J Med Chem, 2003)
The source made the active and inactive calls. The calls are words filed in the database; no cut-off is given here.

Legend:
[1] = biological target: T1, Sodium channel alpha subunits; brain (Types I, II, III) (Rattus norvegicus) (UniProt P04775+P04774+P08104); assay: Affinity for sodium channel site 2 up to 10 uM; Inactive; format: protein assay
[2] = Partition coefficient (logP); format: physicochemical; settings: octanol/water
In short: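 Potentiometric titration in n-octanol/water; each Log P value is the mean of at least three independent experiments.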

[3] = biological target: T1, Sodium channel alpha subunits; brain (Types I, II, III) (Rattus norvegicus); assay: Inhibition of [3H]batrachotoxin binding to rat brain sodium channels at 10 uM
[4] = biological target: T1, Sodium channel alpha subunits; brain (Types I, II, III) (Rattus norvegicus); assay: Inhibition of [3H]batrachotoxin binding to rat brain sodium channels at 0.1 uM
[5] = biological target: T1, Sodium channel alpha subunits; brain (Types I, II, III) (Rattus norvegicus); assay: Inhibition of [3H]batrachotoxin binding to rat brain sodium channels at 1 uM

T1 sequence (P04775 whole entry, looked up, other chains not shown): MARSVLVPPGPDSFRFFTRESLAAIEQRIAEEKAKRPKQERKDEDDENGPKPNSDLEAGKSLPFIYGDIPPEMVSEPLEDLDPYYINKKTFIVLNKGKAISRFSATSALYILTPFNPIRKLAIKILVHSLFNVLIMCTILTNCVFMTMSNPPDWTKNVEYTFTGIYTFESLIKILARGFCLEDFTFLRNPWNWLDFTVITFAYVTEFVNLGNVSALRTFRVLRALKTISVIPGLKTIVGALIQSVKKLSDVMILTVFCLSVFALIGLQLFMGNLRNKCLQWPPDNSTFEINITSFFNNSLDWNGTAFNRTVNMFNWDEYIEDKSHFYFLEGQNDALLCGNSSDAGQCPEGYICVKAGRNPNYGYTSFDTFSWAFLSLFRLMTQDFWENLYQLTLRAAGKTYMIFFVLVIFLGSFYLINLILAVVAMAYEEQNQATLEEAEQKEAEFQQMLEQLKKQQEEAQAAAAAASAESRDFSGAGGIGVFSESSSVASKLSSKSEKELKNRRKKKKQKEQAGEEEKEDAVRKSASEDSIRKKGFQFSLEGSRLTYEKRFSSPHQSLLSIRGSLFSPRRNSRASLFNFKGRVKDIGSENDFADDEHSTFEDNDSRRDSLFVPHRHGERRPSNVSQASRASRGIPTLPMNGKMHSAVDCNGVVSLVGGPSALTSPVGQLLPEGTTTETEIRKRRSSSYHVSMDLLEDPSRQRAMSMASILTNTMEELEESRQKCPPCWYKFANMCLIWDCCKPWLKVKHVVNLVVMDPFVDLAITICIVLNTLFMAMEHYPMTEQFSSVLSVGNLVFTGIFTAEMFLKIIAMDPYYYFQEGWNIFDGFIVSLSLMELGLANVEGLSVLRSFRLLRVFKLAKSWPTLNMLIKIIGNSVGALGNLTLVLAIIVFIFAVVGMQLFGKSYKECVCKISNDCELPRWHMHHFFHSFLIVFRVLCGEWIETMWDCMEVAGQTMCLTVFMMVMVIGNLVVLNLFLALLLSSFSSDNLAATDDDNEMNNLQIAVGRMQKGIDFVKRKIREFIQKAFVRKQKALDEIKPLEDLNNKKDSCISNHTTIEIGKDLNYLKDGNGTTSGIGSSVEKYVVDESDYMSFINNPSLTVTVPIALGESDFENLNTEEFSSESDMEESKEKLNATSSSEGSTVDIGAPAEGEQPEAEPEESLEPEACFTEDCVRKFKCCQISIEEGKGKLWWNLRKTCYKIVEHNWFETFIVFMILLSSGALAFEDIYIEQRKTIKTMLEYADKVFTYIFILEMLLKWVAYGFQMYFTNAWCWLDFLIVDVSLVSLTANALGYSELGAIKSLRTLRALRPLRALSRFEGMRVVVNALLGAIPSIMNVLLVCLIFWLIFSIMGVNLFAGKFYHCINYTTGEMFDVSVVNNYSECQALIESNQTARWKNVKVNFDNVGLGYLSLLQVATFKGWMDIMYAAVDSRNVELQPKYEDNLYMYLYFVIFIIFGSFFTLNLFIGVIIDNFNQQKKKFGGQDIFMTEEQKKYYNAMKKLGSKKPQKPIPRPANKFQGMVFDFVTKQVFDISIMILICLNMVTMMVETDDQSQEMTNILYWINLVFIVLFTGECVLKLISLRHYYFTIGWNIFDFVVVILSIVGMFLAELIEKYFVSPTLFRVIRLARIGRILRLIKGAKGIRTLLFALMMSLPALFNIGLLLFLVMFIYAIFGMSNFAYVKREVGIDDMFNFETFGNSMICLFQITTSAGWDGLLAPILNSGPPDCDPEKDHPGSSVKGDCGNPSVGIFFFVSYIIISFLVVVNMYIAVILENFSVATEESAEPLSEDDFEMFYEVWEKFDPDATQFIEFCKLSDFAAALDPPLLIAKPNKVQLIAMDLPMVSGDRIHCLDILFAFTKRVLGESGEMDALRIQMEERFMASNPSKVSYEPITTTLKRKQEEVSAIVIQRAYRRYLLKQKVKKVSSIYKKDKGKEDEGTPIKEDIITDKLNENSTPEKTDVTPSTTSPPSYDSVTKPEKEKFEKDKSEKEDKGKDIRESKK
T1 sequence (P08104 whole entry, looked up, other chains not shown): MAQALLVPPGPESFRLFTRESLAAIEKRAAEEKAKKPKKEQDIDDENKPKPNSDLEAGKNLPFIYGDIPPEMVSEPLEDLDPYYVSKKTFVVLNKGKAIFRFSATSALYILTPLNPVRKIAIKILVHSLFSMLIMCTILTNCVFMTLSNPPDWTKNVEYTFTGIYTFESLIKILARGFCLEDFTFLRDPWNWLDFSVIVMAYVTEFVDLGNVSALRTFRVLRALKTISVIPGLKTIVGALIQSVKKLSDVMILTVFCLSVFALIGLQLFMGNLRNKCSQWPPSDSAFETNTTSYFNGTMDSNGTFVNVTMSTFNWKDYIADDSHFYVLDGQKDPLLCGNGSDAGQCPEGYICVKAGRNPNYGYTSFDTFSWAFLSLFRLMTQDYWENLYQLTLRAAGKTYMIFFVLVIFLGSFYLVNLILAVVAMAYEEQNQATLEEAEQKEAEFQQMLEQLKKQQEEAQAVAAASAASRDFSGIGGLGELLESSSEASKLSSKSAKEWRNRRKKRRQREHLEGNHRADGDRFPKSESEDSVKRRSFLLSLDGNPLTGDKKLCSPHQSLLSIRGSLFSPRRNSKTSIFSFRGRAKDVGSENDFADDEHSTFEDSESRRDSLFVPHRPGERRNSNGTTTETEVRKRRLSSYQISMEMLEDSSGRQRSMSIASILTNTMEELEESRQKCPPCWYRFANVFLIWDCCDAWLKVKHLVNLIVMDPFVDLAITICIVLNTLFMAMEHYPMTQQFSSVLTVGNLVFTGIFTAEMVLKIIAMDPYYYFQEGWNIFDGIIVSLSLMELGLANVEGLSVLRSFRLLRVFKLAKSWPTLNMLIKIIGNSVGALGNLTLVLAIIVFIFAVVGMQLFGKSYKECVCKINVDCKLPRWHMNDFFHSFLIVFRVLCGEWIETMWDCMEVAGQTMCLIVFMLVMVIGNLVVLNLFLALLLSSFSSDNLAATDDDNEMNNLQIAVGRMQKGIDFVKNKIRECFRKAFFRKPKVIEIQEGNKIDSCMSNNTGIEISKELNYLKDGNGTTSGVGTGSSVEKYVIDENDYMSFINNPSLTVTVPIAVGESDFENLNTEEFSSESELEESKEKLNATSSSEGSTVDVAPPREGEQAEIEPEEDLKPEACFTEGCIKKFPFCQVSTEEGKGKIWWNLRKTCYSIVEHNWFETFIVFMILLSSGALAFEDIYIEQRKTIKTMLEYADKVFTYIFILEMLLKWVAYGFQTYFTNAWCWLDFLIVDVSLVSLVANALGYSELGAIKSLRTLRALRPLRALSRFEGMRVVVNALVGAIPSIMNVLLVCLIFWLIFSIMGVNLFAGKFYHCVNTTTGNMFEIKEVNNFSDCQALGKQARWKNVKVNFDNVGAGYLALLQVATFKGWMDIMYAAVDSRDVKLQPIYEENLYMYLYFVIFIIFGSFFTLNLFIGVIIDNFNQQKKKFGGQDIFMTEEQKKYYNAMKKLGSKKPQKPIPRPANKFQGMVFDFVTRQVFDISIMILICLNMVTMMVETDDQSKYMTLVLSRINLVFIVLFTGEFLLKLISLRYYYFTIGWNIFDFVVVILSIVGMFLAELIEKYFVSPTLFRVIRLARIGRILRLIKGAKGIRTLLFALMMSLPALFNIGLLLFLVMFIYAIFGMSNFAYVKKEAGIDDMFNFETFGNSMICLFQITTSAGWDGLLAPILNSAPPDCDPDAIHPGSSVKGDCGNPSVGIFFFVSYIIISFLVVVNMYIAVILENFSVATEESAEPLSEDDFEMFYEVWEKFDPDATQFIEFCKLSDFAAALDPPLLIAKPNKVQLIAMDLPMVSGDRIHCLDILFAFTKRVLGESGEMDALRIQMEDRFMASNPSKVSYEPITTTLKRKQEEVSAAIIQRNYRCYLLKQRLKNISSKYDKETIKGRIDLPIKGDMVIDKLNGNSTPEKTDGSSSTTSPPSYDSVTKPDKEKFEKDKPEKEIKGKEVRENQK

| logP [2] | Compound | other results |
| --- | --- | --- |
| 2.16 | O=C(O)c1[nH]c2cc(Cl)cc(Cl)c2c1CN1CC(=O)N(c2ccccc2)C1=O | IA [1]: inactive |
| 3.1 | O=C(O)c1[nH]c2cc(Cl)cc(Cl)c2c1CNS(=O)(=O)c1ccccc1 | – |

More lines, now with the values behind:

| Compound | logP [2] | other results |
| --- | --- | --- |
| O=C(NCc1c(C(=O)O)[nH]c2cc(Cl)cc(Cl)c12)c1ccccc1 | 2.36 | – |
| O=C(NCc1c(C(=O)O)[nH]c2cc(Cl)cc(Cl)c12)Nc1ccccc1 | 2.83 | – |
| CC(C)C1C(=O)N(c2ccccc2)C(=O)N1Cc1c(C(=O)O)[nH]c2cc(Cl)cc(Cl)c12 (stereo not drawn) | – | inhibition [3]: 29%; inhibition [4]: 11%; inhibition [5]: 8% |
